# ChEMBL document CHEMBL4052705, “Synthesis and biological evaluation of 2-methyl-1H-benzimidazole-5-carbohydrazides derivatives as modifiers of redox homeostasis of Trypanosoma cruzi” (Bioorg Med Chem Lett, 2017)
# The source made the active and inactive calls. The calls are words filed in the database; no cut-off is given here.
# How the values were obtained:
# Trypanosoma cruzi [1] = experiment: Antitrypanosomal activity against Trypanosoma cruzi Queretaro epimastigotes assessed as reduction in parasite viability incubated for 24 hrs by Neubauer hematocytometery; type: functional
# In short: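 T. cruzi Queretaro-strain epimastigotes were exposed to the compounds and parasite growth was measured. IC50 was taken as the concentration that inhibits parasite growth by 50%.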
# [2] = Selectivity index, ratio of CC50 for cytotoxicity against mouse J774 cells to IC50 for antitrypanosomal activity against Trypanosoma cruzi Queretaro epimastigotes; type: toxicity, cell-based; conditions: read-out: Ratio CC50/IC50
# In short: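 Selectivity index was calculated as CC50 in J774 mouse macrophages (resazurin reduction) divided by IC50 for growth inhibition of Queretaro-strain epimastigotes.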
# [3] = Cytotoxicity against mouse J774 cells incubated for 24 hrs by resazurin dye based fluorescence assay; type: cell-based
# In short: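 J774 mouse macrophage cell line was exposed to the compounds, and cytotoxicity was read as resazurin reduction using a previously described method with modifications. The read-out gave CC50.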
# Trypanosoma cruzi [4] = experiment: Induction of changes in cellular redox balance in Trypanosoma cruzi Queretaro epimastigotes assessed as increase in T(SH)2 level at 5 to 20 uM incubated for 24 hrs by HPLC and UV-Vis spectrophotometry; type: functional
# Trypanosoma cruzi [5] = experiment: Induction of changes in cellular redox balance in Trypanosoma cruzi Queretaro epimastigotes assessed as increase in cysteine level incubated for 24 hrs by HPLC and UV-Vis spectrophotometry; type: functional
# Trypanosoma cruzi [6] = experiment: Induction of changes in cellular redox balance in Trypanosoma cruzi Queretaro epimastigotes assessed as increase in GSH level incubated for 24 hrs by HPLC and UV-Vis spectrophotometry; type: functional
smiles,measurement,setting,value
Cc1nc2cc(C(=O)N/N=C/c3ccc(O)c(O)c3)ccc2[nH]1,IC50,Trypanosoma cruzi [1],380 µM
Cc1nc2cc(C(=O)N/N=C/c3ccc(O)cc3)ccc2[nH]1,IC50,Trypanosoma cruzi [1],> 500 µM
Cc1nc2cc(C(=O)N/N=C/c3ccccc3)ccc2[nH]1,IC50,Trypanosoma cruzi [1],280 µM
Cc1nc2cc(C(=O)O)ccc2[nH]1,IC50,Trypanosoma cruzi [1],226 µM
same,selectivity ratio,[2],1.2
same,CC50 at 24 h,[3],264 µM
CC1CS(=O)(=O)CCN1/N=C/c1ccc([N+](=O)[O-])o1 (stereo not given) [NIFURTIMOX],selectivity ratio,[2],36.5
Cc1nc2cc(C(=O)N/N=C/c3ccc([N+](=O)[O-])o3)ccc2[nH]1,IC50,Trypanosoma cruzi [1],434 µM
COc1cc(/C=C/C=N/NC(=O)c2ccc3[nH]c(C)nc3c2)ccc1O,Activity,Trypanosoma cruzi [4],Active
same,Activity,Trypanosoma cruzi [5],Dose-dependent effect
same,IC50,Trypanosoma cruzi [1],8 µM
same,Activity,Trypanosoma cruzi [6],Dose-dependent effect
same,selectivity ratio,[2],20.1
same,CC50 at 24 h,[3],161 µM
COc1cc(/C=N/NC(=O)c2ccc3[nH]c(C)nc3c2)cc(OC)c1OC,IC50,Trypanosoma cruzi [1],> 500 µM
O=C(Cn1ccnc1[N+](=O)[O-])NCc1ccccc1 [BENZNIDAZOLE],IC50,Trypanosoma cruzi [1],7.5 µM
Cc1nc2cc(C(=O)N/N=C/c3ccc4c(c3)OCCO4)ccc2[nH]1,IC50,Trypanosoma cruzi [1],> 500 µM
COc1ccc(/C=N/NC(=O)c2ccc3[nH]c(C)nc3c2)cc1OC,IC50,Trypanosoma cruzi [1],> 500 µM
COc1cc(/C=N/NC(=O)c2ccc3[nH]c(C)nc3c2)ccc1O,Activity,Trypanosoma cruzi [4],inactive
same,Activity,Trypanosoma cruzi [5],Dose-dependent effect
same,IC50,Trypanosoma cruzi [1],3 µM
same,Activity,Trypanosoma cruzi [6],Dose-dependent effect
same,selectivity ratio,[2],53.5
same,CC50 at 24 h,[3],161 µM
Cc1nc2cc(C(=O)NN)ccc2[nH]1,IC50,Trypanosoma cruzi [1],393 µM
same,selectivity ratio,[2],0.6
same,CC50 at 24 h,[3],233 µM
COc1ccc(/C=N/NC(=O)c2ccc3[nH]c(C)nc3c2)c(OC)c1OC,IC50,Trypanosoma cruzi [1],> 500 µM
Cc1nc2cc(C(=O)N/N=C/c3cc(O)ccc3O)ccc2[nH]1,IC50,Trypanosoma cruzi [1],> 500 µM
COc1ccc(/C=N/NC(=O)c2ccc3[nH]c(C)nc3c2)cc1,IC50,Trypanosoma cruzi [1],320 µM
